In brackets after ≈: the same amount, converted by molar mass.
Key:
Candida albicans [1] = test: Inhibitory of Candida albicans; type: functional
Procedure, shortened: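 MIC against C. albicans SC5314 in YNBGlc medium: yeast nitrogen base without amino acids, supplemented with histidine, methionine, tryptophan, glutamine and 2% glucose.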

Candida albicans [2] = test: Inhibition of Candida albicans after addition of amino acids at 1 mM; type: functional
Procedure, shortened: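 MIC against C. albicans SC5314 in YNBGlc medium (YNB without amino acids plus histidine, methionine, tryptophan, glutamine, 2% glucose), further supplemented with an amino acid mixture at 1mM final, to compete for permease uptake.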

Candida albicans [3] = test: Fungicidal activity against Candida albicans; type: functional
[4] = molecular target: Protein farnesyltransferase (Candida albicans); test: Inhibition of Candida albicans Farnesyltransferase
[5] = molecular target: Geranylgeranyl transferase type I (Candida albicans); test: Inhibition of Candida albicans Geranylgeranyl transferase type I

MIC (Candida albicans [1]) [µg/mL]	MIC (Candida albicans [2]) [µg/mL]	IC50 [4] [nM]	IC50 [5] [nM]	Structure (SMILES)	MFC (Candida albicans [3]) [µg/mL]
1 (≈ 2.03 µM)	> 64	3000	10	CC(C)C[C@H](NC(=O)C1(c2ccccc2)CCN(C(=O)[C@@H](N)CS)CC1)C(=O)N[C@@H](C)C(=O)O	2 (≈ 4.06 µM)
> 128	–	–	5	COC(=O)[C@H](CC(C)C)NC(=O)C1(c2ccccc2)CCN(C(=O)[C@@H](N)CS)CC1	> 128
> 128	–	200	< 5	CC(C)C[C@H](NC(=O)C1(c2ccccc2)CCN(C(=O)[C@@H](N)CS)CC1)C(=O)O	> 128
